Screens: PubChem BioAssay, several laboratories
The sample as a whole holds a higher share of hits than the screen did.
XBP1 UPR activ: adaptive UPR (XBP1) activation. CHO-XBP1 luciferase reporter, IRE1-XBP1 UPR activation, luminescence; percent of tunicamycin response, DMSO as zero. activation, % at 20 µM. 0.33% of 330,000 active. AID 463104;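 active = versus positive control, 20 µM dose yields 30% or more activation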;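 also: 100% = tunicamycin at 10 µg/mL and 0% = DMSO only wells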
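Material: CHO cell line with stable XBP1 luciferase reporter; schedule: 16-18 h cell attachment at 37 °C, then 6 h compound exposure; signal: glow luminescence from Steady-Glo reagent; medium: serum-containing F12 medium, 10% FBS; benchmarks: tunicamycin 10 µg/mL and vehicle-only wells; read-out: percent activation relative to tunicamycin reference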
CHOP inhibitor: CHOP inhibition in unfolded protein response; CHO-K1 CHOP-promoter luciferase, tunicamycin-induced, 15-18 h; inhibition, % at 10 µM; 3.8% of 220,000 active;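 active = compounds that reduced the stress-induced luciferase reporter signal by more than about 70% of percent inhibition, limit read from the data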;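 also: 0% = tunicamycin plus vehicle and 100% = wells without tunicamycin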
TLR9-MyD88 block: blocks human TLR9 binding to MyD88; AID 504734; CHO BLA complementation TLR9-MyD88, CCF4 FRET ratio; 0.21% of 340,000 active; inhibition, % at 4.98 µM;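 active = inhibition above the mean over all tested compounds plus 3 SD, cut at about 21% in these data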;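 also: 0% = DMSO only wells and 100% = clavulanate BLA inhibitor control wells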
NOD2 RIPK2 PPI: inhibitors of human NOD2-RIPK2 interaction; O43353; CHO BLA complementation NOD2-RIPK2, CCF4 ratio; inhibition, % at 4.98 µM; 0.38% of 360,000 active; AID 624267; in the data active = inhibition above about 21%;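 also: 0% = vehicle only and 100% = reference blocker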
Target sequence (O43353 whole entry, looked up): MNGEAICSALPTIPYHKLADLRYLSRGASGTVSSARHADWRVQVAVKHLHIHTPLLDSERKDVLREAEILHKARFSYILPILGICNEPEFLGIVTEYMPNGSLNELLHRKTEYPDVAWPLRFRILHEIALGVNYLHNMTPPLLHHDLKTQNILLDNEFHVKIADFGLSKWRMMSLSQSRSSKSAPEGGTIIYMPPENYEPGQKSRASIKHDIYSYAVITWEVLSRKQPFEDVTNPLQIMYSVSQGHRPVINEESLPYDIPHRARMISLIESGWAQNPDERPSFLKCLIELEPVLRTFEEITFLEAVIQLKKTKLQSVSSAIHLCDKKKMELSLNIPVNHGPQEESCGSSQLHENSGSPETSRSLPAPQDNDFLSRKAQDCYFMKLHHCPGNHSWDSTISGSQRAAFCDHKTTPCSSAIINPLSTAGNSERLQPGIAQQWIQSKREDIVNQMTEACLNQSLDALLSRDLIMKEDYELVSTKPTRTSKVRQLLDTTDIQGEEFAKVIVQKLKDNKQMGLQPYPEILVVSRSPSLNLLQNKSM
TLR4 MyD88 comp: inhibitors of human TLR4-MyD88 binding; 0.18% of 200,000 active; AID 861; inhibition, % at 8.4 µM; O00206+Q99836; HeLa CL3-4 TLR4/MyD88 BLA complementation, FRET ratio; in the data active = inhibition above about 25%;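 also: 0% = vehicle and 100% = reference inhibitor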
CHOP UPR activ: apoptotic UPR (CHOP) activation; CHO-CHOP luciferase reporter, luminescence; percent of tunicamycin response over DMSO baseline; activation, % at 10 µM; 0.34% of 330,000 active; AID 449763;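 active = at 10 µM dose, activation of 40% or more, normalized to positive control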;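 also: 100% = tunicamycin at 10 µg/mL and 0% = DMSO alone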
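Evaluation: % reporter activation, DMSO baseline versus tunicamycin full activation; System: CHO-CHOP luciferase reporter cell line; Input: 500 cells/well; Incubation: 6 h compound treatment, 37 °C; Measured by: Steady-Glo luciferase luminescence; Dosing: one dose, 10 µM in 0.5% DMSO; Buffer or medium: F12 medium, 10% FBS; Benchmarks: positive tunicamycin 10 µg/mL, negative DMSO alone.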
Starred values were filed as active, the others as inactive; / = no result given.

SMILES	XBP1 UPR activ	CHOP inhibitor	TLR9-MyD88 block	NOD2 RIPK2 PPI	TLR4 MyD88 comp	CHOP UPR activ
O=S(=O)(NC12CC3CC(CC(C3)C1)C2)c1ccc(F)cc1	0	72*	-6	1	8	-2
O=C(CN1CCOCC1)Nc1ccc2c(c1)CCC2	-1	5	3	9	/	4
COc1ccccc1C(=O)Oc1ccc2ccc(=O)oc2c1	2	/	-5	-21	/	2
O=C(Nc1nc2c(s1)CCCC2)c1cc(-c2ccccc2)nc2ccccc12	-4	81*	2	-10	1	3
CCCCN1C(=O)C(CC(=O)NC(c2ccccc2)c2ccccc2)CC(C(=O)N(C(C)C)C(C)C)=C1C (stereo not given)	/	/	-8	2	/	/
COc1ccc2[nH]cc(CCNC(=O)CS(=O)(=O)Cc3ccccc3)c2c1	7	/	-8	-8	/	-1
c1ccc2c(c1)OCC(CNc1ncnc3sccc13)O2 (stereo not given)	/	79*	-7	0	5	/
CC1=CC(=NOC(=O)/C=C/c2ccccc2)C=C(C)C1=O	1	21	-3	6	0	1
Cc1cc(C(=O)CSc2nc3ccccc3c(=O)n2C)c(C)n1Cc1ccc2c(c1)OCO2	1	79*	-9	-3	-5	4
O=C(NC1CCCCC1)C(c1cccs1)N(C(=O)Cc1c[nH]c2ccccc12)c1ccc(F)cc1 (stereo not given)	6	91*	-6	-7	0	-1
COc1ccc2cc(C(c3nnnn3CCc3ccccc3)N3CCCC(C)C3)c(=O)[nH]c2c1 (stereo not given)	-4	87*	-7	1	-8	-2
Cc1cc(C)c(C)c(OCC(=O)NCc2nc(-c3ccccc3)no2)c1	1	86*	6	5	-13	2
O=C(CCn1c(=O)sc2ccccc21)Nc1nc2ccccc2s1	-1	43	6	-5	-15	3
CCOC(=O)c1sc(Nc2ccc(C)cc2C)nc1C	2	93*	-11	2	0	2
CCOC(=O)NC(NCc1cccc(C(F)(F)F)c1)(C(F)(F)F)C(F)(F)F	-4	34	7	-2	-14	0
CNC(=O)C[C@H]1C(=O)N(CCc2ccccc2)C[C@@H]1Cc1ccccc1	/	/	-5	-10	/	/
O=C(CSc1nnc(CNc2cccc(Cl)c2)o1)OC1CCCCC1	1	80*	6	-4	7	-1
O=C(CCCSc1nc2ccccc2c(=O)[nH]1)c1ccc(F)cc1	-3	79*	-2	-10	6	1
Cc1ccc(S(=O)(=O)NC[C@H]2O[C@@H](n3cnc4c(N)ncnc43)[C@H](O)[C@@H]2O)cc1	/	/	/	-4	/	/
CCCCCn1c(N)c(-c2nc3ccccc3o2)c2c([N+](=O)[O-])nn(C)c(=O)c21	/	13	-5	-10	-2	/
CN(C)CCCNC(=O)/C(=C/c1ccc(-c2ccc([N+](=O)[O-])cc2)o1)NC(=O)c1ccccc1	0	/	6	12	/	1
O=C(O)c1ccccc1C(=O)Nc1ccc(Oc2cccc3ccccc23)cc1	/	78*	-5	-6	2	/
COc1ccccc1-c1cnc(C(O)c2ccc(CN3CCCC3)cc2)[nH]1 (stereo not given)	/	/	/	11	/	/
O=C(Cc1cccc(C(F)(F)F)c1)NCc1cccc(Cl)c1	0	24	-2	9	-13	1
COC(=O)CNc1nc(Cl)nc(Nc2ccc(Cl)cc2)n1	-1	74*	-1	-5	-5	3
SMILES	XBP1 UPR activ	CHOP inhibitor	TLR9-MyD88 block	NOD2 RIPK2 PPI	TLR4 MyD88 comp	CHOP UPR activ
Cc1occc1C(=O)N/N=C/c1ccc(OCc2ccccc2)cc1	2	71*	4	5	/	2
O=C(COc1ccc(Cl)cc1)NCCSCc1cccc(Cl)c1	0	83*	-8	8	4	-2
O=c1c[n+]([O-])c2ccccc2n1OCc1c(F)cccc1F	-3	88*	4	-6	-2	1
O=C1[C@@H]2Cc3c([nH]c4ccccc34)[C@@H](c3ccccc3)N2C(=O)[C@@H]2Cc3c([nH]c4ccccc34)[C@@H](c3ccccc3)N12	/	106*	/	/	-3	/
N=C1S/C(=C\c2cccc3ccccc23)C(=O)N1c1ccc(F)cc1	4	99*	4	3	12	2
Cc1ccc(S(=O)(=O)N2C[C@H]3C(=O)C[C@@H](c4ccccc4)N(S(=O)(=O)c4ccccc4C)[C@H]3C[C@H]2c2ccccc2)cc1	/	/	/	-8	/	/
CCCN(CC(=O)Nc1ccccc1Br)CC(=O)Nc1ccc(F)c(F)c1F	-1	47	-4	-2	-2	2
CC(=O)Nc1ccc(NC(=O)COC(=O)CCNS(=O)(=O)c2c(Cl)cccc2Cl)cc1	-1	/	-7	-13	/	1
CC(C)CNC(=O)c1cccc2c(-c3cccc(C(N)=O)c3)coc12	/	/	/	13	/	/
COc1cccc(C2=NN(C(=O)C3CC3)C(O)(C(F)(F)F)C2)c1 (stereo not given)	/	/	-9	-8	/	/
CCOC(=O)c1ccc(NC(=O)Cn2nnc(-c3ccc(F)cc3)n2)cc1	0	81*	2	-5	5	-5
C#CCOCCOCCOCCNc1nc(N2CCN(C(=O)CCCCCCCCCCNC(=O)[C@H]([C@@H](C)CC)n3cc(CCCCN=C(N)N)nn3)CC2)nc(N2CCN(C(=O)CCCCCCCCCCNC(=O)[C@H](CO)n3cc(CCCCCN)nn3)CC2)n1	3	/	35*	31*	/	1
C/C(=N\NC(=O)COc1ccc(C(C)(C)C)cc1)c1ccc(OC(F)F)cc1	0	94*	8	0	-2	5
O=C1N/C(=N/N=C/c2ccccc2O)SC1Cc1ccc(F)cc1 (stereo not given)	0	90*	4	-3	/	0
CC(=O)N[C@@H](Cc1c[nH]c2ccccc12)C(=O)OCC(=O)Nc1cc(C)on1	/	/	2	1	/	/
O=C(Nc1cccc2cccnc12)c1csc(COCCO)n1	/	/	/	-4	/	/
O=C(Nc1ccccc1)C(c1ccccc1)c1ccccc1	2	/	5	15	/	-2
CCc1nc2c(cnn2-c2ccc(F)cc2)c(=O)n1-c1ccc(N2CCC(C)CC2)cc1	-3	79*	9	2	-6	0
CN(CCc1ccccn1)S(=O)(=O)c1ccc(F)cc1	0	9	-4	-3	7	-2
Cc1ccc(/C=C/C(=O)c2c(C)nc3ccccn23)cc1	8	-60	-8	-2	-2	5
O/N=C(\c1ccc(Cl)cc1)c1cc2ccccc2o1	1	85*	-7	15	5	1
